1 compound from ChEMBL document CHEMBL4364341, “Radiosensitization of Head and Neck Squamous Cell Carcinoma (HNSCC) by a Podophyllotoxin” (ACS Med Chem Lett, 2019) can be followed below.

pIC50: −log10 of the molar value. The source made the active and inactive calls. The calls are words filed in the database; no cut-off is given here.

The test system of test [1] is SCC-25. Briefly: Selectivity ratio of IC50 for antiproliferative activity against human SCC25 cells assessed as reduction in colony formation unit to IC50 for antiproliferative activity against human SCC25 cells assessed as reduction in colony formation unit followed by irradiation with 5 Gy IR. Type of test: functional.
The subject of test [2] is FaDu. Briefly: Inhibition of cell migration in human FADU cells at 0.5 uM incubated for 12 and 24 hrs by microscopic analysis. It is filed as functional, cell-based. The method, boiled down: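 Scratch assay: 10^5 cells/well were grown to confluence in 12-well plates, with mitomycin C to block proliferation. Cells were treated with compound for 24 h, with or without 5 Gy IR, then scratched with a pipette tip, washed with PBS and given fresh medium. Imaging was at 0, 6, 12 and 24 h. % migration = gap decrease relative to the 0 h gap.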

The test system of test [3] is FaDu. As to the kind of experiment: Synergistic antiproliferative activity against human FADU cells assessed as reduction in colony formation unit followed by irradiation with 5 Gy IR and measured after 10 to 14 days by crystal violet staining based assay. Type of test: functional, cell-based.
The subject of test [4] is FaDu. As to the kind of experiment: Antiproliferative activity against human FADU cells assessed as reduction in cell viability at 1 uM after 6 days by MTT assay relative to control. It is filed as functional. To be noted: 144 h. The method, boiled down: (§1)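 FaDu or SCC-25 cells were grown in DMEM with 10% FBS at 37 °C and 5% CO2. They were seeded at 1000 cells/well in 96-well plates for 24 h, then dosed with compound (fresh DMSO stock diluted in medium) or vehicle. After 1 h, X-rays were given with a sliding 5 mm lead shield, so one plate held 0, 2.5, 5 and 10 Gy columns. After 6 days, MTT (0.5 mg/mL, 45 min) was added, then DMSO, and A570 was read. Values were normalised to the unirradiated vehicle control. Fractional inhibition = 1 − surviving fraction.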

Test [5] deals with SCC-25. As to the kind of experiment: Synergistic induction of cell cycle arrest in human SCC25 cells assessed as decrease in accumulation at G0/G1 phase at 0.5 uM followed irradiation with 5Gy IR incubated for 24 hrs by propidium iodide staining based flow cytometry. Type of test: functional. In a few lines:
(§2)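 FaDu or SCC-25 cells, untreated, given 5 Gy IR, drug, or drug plus 5 Gy. Cell-cycle distribution by propidium iodide staining and flow cytometry at 6 h and 24 h after treatment. G0/G1, S and G2/M fractions compared with control by t test.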

Test [6] deals with FaDu. Briefly: Synergistic antiproliferative activity against human FADU cells assessed as fractional inhibition at 0.005 uM preincubated for 1 hr followed by irradiation with 2.5 Gy IR and measured after 6 days by MTT assay (reference value: 0.131). It is filed as functional. In a few lines:
as §1

Test [7] has as its system FaDu. Briefly: Synergistic induction of cell cycle arrest in human FADU cells assessed as decrease in CDK1 at 0.5 uM followed by irradiation with 5 Gy IR incubated for 48 hrs by immunoblot analysis. It is filed as functional, cell-based. The method, boiled down:
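FaDu cells received drug, 5 Gy IR, or both; vehicle-only controls. Lysates collected after 48 h and immunoblotted with primary antibodies to NRF2, cyclin B1, CDK1, Bax and Bcl-2. Membranes stripped and reprobed for beta-actin as loading control.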

Test [8] deals with FaDu. As to the kind of experiment: Synergistic induction of cell cycle arrest in human FADU cells at 0.5 uM followed by irradiation with 5Gy IR incubated for 6 hrs by propidium iodide staining based flow cytometry. It is filed as functional. The method, boiled down:
as §2
For orientation: A flow cytometer gives signals particle by particle.

Test [9] has as its target T1, Nuclear factor erythroid 2-related factor 2 (Homo sapiens) (UniProt Q16236).
T1 sequence (whole entry): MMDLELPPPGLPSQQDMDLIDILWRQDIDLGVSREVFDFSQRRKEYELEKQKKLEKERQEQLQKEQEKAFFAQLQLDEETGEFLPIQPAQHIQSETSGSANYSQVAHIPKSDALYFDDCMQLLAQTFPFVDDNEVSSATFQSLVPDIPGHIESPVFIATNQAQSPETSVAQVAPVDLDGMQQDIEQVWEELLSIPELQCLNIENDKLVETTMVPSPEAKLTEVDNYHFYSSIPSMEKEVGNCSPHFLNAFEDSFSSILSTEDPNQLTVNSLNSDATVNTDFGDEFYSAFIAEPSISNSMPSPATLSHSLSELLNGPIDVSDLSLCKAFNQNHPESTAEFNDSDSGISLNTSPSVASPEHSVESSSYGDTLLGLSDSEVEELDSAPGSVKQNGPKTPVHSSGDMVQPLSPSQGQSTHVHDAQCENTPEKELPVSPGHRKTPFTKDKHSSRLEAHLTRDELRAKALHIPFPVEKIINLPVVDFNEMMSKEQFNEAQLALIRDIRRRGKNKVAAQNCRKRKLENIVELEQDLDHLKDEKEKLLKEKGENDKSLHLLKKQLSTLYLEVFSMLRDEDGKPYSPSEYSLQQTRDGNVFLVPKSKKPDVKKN
As to the kind of experiment: Inhibition of Nrf2 in human FADU cells at 0.5 uM incubated for 48 hrs by immunofluorescence analysis. Type of test: cell-based. The method, boiled down:
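FaDu cells received compound, 5 Gy IR, or both, and Nrf2 was imaged by immunofluorescence 48 h later.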

The subject of test [10] is SCC-25. Briefly: Synergistic antiproliferative activity against human SCC25 cells assessed as combination index at 0.05 uM preincubated for 1 hr followed by irradiation with 10 Gy IR and measured after 6 days by MTT assay. Type of test: functional. In a few lines: (§3)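 SCC-25 cells grown in DMEM with 10% FBS at 37 °C, 5% CO2, seeded 1000 cells/well in 96-well plates and left 24 h. Drug in DMSO, diluted in complete medium, added 1 h before X-irradiation. A movable 5 mm lead shield gave 0, 2.5, 5 or 10 Gy on one plate. After 6 days, MTT readout at 570 nm. Combination index by Chou–Talalay from viability data.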
For orientation: Tetrazolium dyes change colour on reduction, which living cells bring about.

In test [11] the test system is FaDu. As to the kind of experiment: Synergistic antiproliferative activity against human FADU cells assessed as fractional inhibition at 5 uM preincubated for 1 hr followed by irradiation with 5 Gy IR and measured after 6 days by MTT assay (reference value: 0.097). Type of test: functional. The method, boiled down: as §1
For test [12], the system named is SCC-25. Briefly: Synergistic induction of cell cycle arrest in human SCC25 cells assessed as increase in accumulation at G2/M phase at 0.5 uM followed irradiation with 5Gy IR incubated for 24 hrs by propidium iodide staining based flow cytometry. It is filed as functional. In a few lines:
as §2

In test [13] the test system is FaDu. As to the kind of experiment: Synergistic antiproliferative activity against human FADU cells assessed as fractional inhibition at 0.05 uM preincubated for 1 hr followed by irradiation with 10 Gy IR and measured after 6 days by MTT assay (reference value: 0.388). Type of test: functional. In a few lines: as §1
For test [14], the system named is FaDu. Briefly: Antiproliferative activity against human FADU cells assessed as fractional inhibition at 0.5 uM after 6 days in absence of irradiation by MTT assay. Type of test: functional. In a few lines:
as §1

The subject of test [15] is SCC-25. As to the kind of experiment: Synergistic induction of cell cycle arrest in human SCC25 cells at 0.5 uM followed by irradiation with 5Gy IR incubated for 6 hrs by propidium iodide staining based flow cytometry. It is filed as functional. The method, boiled down: as §2
In test [16] the test system is SCC-25. Briefly: Synergistic antiproliferative activity against human SCC25 cells assessed as combination index at 0.5 uM preincubated for 1 hr followed by irradiation with 2.5 Gy IR and measured after 6 days by MTT assay. It is filed as functional. The method, boiled down:
as §3

The test system of test [17] is FaDu. As to the kind of experiment: Synergistic antiproliferative activity against human FADU cells assessed as fractional inhibition at 5 uM preincubated for 1 hr followed by irradiation with 2.5 Gy IR and measured after 6 days by MTT assay (reference value: 0.131). Type of test: functional. In a few lines: as §1
For test [18], the system named is SCC-25. Briefly: Antiproliferative activity against human SCC25 cells assessed as fractional inhibition at 5 uM after 6 days in absence of irradiation by MTT assay. Type of test: functional. In a few lines: as §1

By inhibition is commonly meant the relative decrease from the control value, in per cent. The term pIC50 denotes the negative decadic logarithm of the IC50, by convention in mol/L. As to `COc1ccc2c(c1)N(CCO)C1=C(C(=O)OC1)C2c1ccccc1` (centres undefined), the “Ratio IC50” value in [1] is 2. Besides, in [2], the inhibition entry was “inactive”. The inhibition result in test [3] was “Dose-dependent effect”. In addition, the pIC50 in [3] (light or radiation study) is 6.30. Besides, in [4], the inhibition at 1 µM is 20%. In addition, the result in test [5] and in test [7] was Active. Besides, the “fractional inhibitory concentration index (FICI)” value in [6] is reported as 0.236; in [11] it was 0.633; in test [13], 0.452; in [14], 0.264; in test [17] it was 0.501; in [18], 0.744. The outcome in [8] and in test [15] was inactive. In test [9], the inhibition entry was “Active”. Further, the results for the CI in test [10] and in [16] were 1.056 and 0.386, respectively. In addition, the “fold change (FC)” value in test [12] is on record as 2.
